Data as given in ChEMBL document CHEMBL1135646, “In vitro photodynamic properties of chalcogenopyrylium analogues of the thiopyrylium antitumor agent AA1” (J Med Chem, 2002).

Key:
[1] = compound evaluated for dark induced toxicity toward COLO-26, murine colon carcinoma cell line; assay type: cell-based; conditions: mouse, COLO-26 (Colon 26) murine colon carcinoma cells; read-out: LD50 (the source's name)
In short: (§1)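 Colo-26 murine colon carcinoma cells were grown in RPMI 1640 with 10% FCS at 37 °C, 5% CO2, and plated at 5×10^3 cells/well the evening before. After two PBS washes, they took dye at various concentrations in HBSS with 1% FCS at 37 °C. They were then washed, left unirradiated, given growth medium, and kept 24 h. Survival was read by MTT, and LD50 is the 50% kill concentration.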

[2] = Distribution coefficient between octanol and phosphate buffer at pH6.0; assay type: physicochemical; conditions: pH 6
In short: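 Shake-flask partitioning between n-octanol and pH 6 phosphate buffer as the aqueous phase. Mixing for 3–5 min, then 1 h settling, with equilibration at 23 °C. Each phase is quantified by UV–visible spectrophotometry, and the result is reported as log P.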

Colon 26 = assay: Effective concentration evaluated in light induced toxicity toward COLO-26, murine colon carcinoma cell line after irradiation with 15 J/cm**2 of 360-800nm light; assay type: functional, cell-based; conditions: Mus musculus, Colon 26, light or radiation study
In short: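 Colo-26 cells in RPMI 1640 with 10% FCS are seeded at 5×10^3 cells/well the evening before. Cells are washed with PBS and given dye in HBSS with 1% FCS for 2 h at 37 °C. After a wash, irradiation in PBS with 1% FCS uses filtered 360–800-nm tungsten-halogen light to 15 J cm⁻². Growth medium is added and cells are held 24 h. MTT read-out; EC50 is the concentration giving 50% cell kill.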

[3] = Ratio of LD50 value to that of EC50 value.; assay type: functional
[4] = Lethal dose evaluated in dark induced toxicity toward COLO-26, murine colon carcinoma cell line; conditions: mouse, COLO-26 (Colon 26) murine colon carcinoma cells; read-out: LD50 (the source's name); in short: as §1

Row | SMILES | CC50 [1] | logD [2] | EC50 (Colon 26) | Ratio [3] | CC50 [4]
1 | Nc1ccc(-c2cc(-c3ccc(N4CCOCC4)cc3)cc(-c3ccc(N)cc3)[s+]2)cc1 | 800 nM | 1.8 |  |  | 
2 | c1cc(N2CCOCC2)ccc1-c1cc(-c2ccc(N3CCOCC3)cc2)[se+]c(-c2ccc(N3CCOCC3)cc2)c1 | 7200 nM | 1.2 | 800 nM | 9 | 
3 | Nc1ccc(-c2cc(-c3ccc(N4CCOCC4)cc3)cc(-c3ccc(N)cc3)[se+]2)cc1 | 3800 nM | 1.5 | 1200 nM | 3.2 | 
4 | Nc1ccc(-c2cc(-c3ccc(N4CCOCC4)cc3)cc(-c3ccc(N4CCOCC4)cc3)[te+]2)cc1 | 800 nM | 1.6 | 600 nM | 1.3 | 
5 | CN(C)c1ccc(-c2cc(-c3ccccc3)[se+]c(-c3ccc(N)cc3)c2)cc1 | 2600 nM | 1.2 | 200 nM | 13 | 
6 | CN(C)c1ccc(-c2cc(-c3ccccc3)[s+]c(-c3ccc(N)cc3)c2)cc1 | 70 nM | 1.3 |  |  | 
7 | CN(C)c1ccc(-c2cc(-c3ccc(N)cc3)[se+]c(-c3ccc(N)cc3)c2)cc1 | 1400 nM | 1.7 | 370 nM | 3.8 | 
8 | CN(C)c1ccc(-c2cc(-c3ccc(N(C)C)cc3)[s+]c(-c3ccc(N(C)C)cc3)c2)cc1 | 500 nM | 2.2 | 200 nM | 2.5 | 
9 | CN(C)c1ccc(-c2cc(-c3ccc(N)cc3)[te+]c(-c3ccc(N4CCOCC4)cc3)c2)cc1 |  | 1 |  |  | 500 nM
10 | CN(C)c1ccc(-c2cc(-c3ccc(N)cc3)[s+]c(-c3ccc(N)cc3)c2)cc1 | 100 nM | 1.9 |  |  | 
11 | Nc1ccc(-c2cc(-c3ccc(N4CCOCC4)cc3)cc(-c3ccc(N4CCOCC4)cc3)[s+]2)cc1 | 66000 nM | 1.3 | 2000 nM | 33 | 
12 | CN(C)c1ccc(-c2cc(-c3ccc(N)cc3)[s+]c(-c3ccc(N4CCOCC4)cc3)c2)cc1 | 900 nM | 0.9 |  |  | 
13 | CN(C)c1ccc(-c2cc(-c3ccccc3)cc(-c3ccc(N)cc3)[se+]2)cc1 | 400 nM | 1.3 |  |  | 
14 | CN(C)c1ccc(-c2cc(-c3ccc(N)cc3)[te+]c(-c3ccc(N)cc3)c2)cc1 | 500 nM | 2 |  |  | 
15 | CN(C)c1ccc(-c2cc(-c3ccccc3)[te+]c(-c3ccc(N)cc3)c2)cc1 | 600 nM | 1.9 |  |  | 
16 | Nc1ccc(-c2cc(-c3ccc(N4CCOCC4)cc3)cc(-c3ccc(N)cc3)[te+]2)cc1 | 1400 nM | 1.9 |  |  | 
17 | CN(C)c1ccc(-c2cc(-c3ccc(N)cc3)[se+]c(-c3ccc(N4CCOCC4)cc3)c2)cc1 | 1500 nM | 1 | 70 nM | 21 | 
18 | Nc1ccc(-c2cc(-c3ccccc3)cc(-c3ccc(N4CCOCC4)cc3)[se+]2)cc1 | 900 nM | 0.9 |  |  | 
19 | Nc1ccc(-c2cc(-c3ccc(N4CCOCC4)cc3)cc(-c3ccccc3)[se+]2)cc1 | 6500 nM | 1.2 |  |  | 
20 | Nc1ccc(-c2cc(-c3ccccc3)cc(-c3ccc(N4CCOCC4)cc3)[s+]2)cc1 | 1800 nM | 1.1 |  |  | 
21 | Nc1ccc(-c2cc(-c3ccccc3)cc(-c3ccc(N4CCOCC4)cc3)[te+]2)cc1 | 70 nM | 1 |  |  | 
22 | CN(C)c1ccc(-c2cc(-c3ccc(N(C)C)cc3)[se+]c(-c3ccc(N(C)C)cc3)c2)cc1 | 500 nM | 2.2 | 300 nM | 1.7 | 
23 | Nc1ccc(-c2cc(-c3ccc(N4CCOCC4)cc3)cc(-c3ccc(N4CCOCC4)cc3)[se+]2)cc1 | 6900 nM | 1.2 | 1900 nM | 3.6 | 
